Measurements from ChEMBL document CHEMBL1156597, “Structure-activity relationship of kahalalide F synthetic analogues” (J Med Chem, 2008).

Key:
HeLa = experiment: Cytotoxicity against human HeLa cells after 48 hrs by SRB assay; assay type: functional; details: for CC50: read-out: LC50 (the source's name)
Outline: (§1)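 Cells grown in RPMI 1640 with 10% FBS and penicillin/streptomycin at 37 °C and 5% CO₂, trypsinized, then seeded at 5 × 10³/well. After 18 h drug-free attachment, samples in DMSO/EtOH/PBS (0.5:0.5:99) were added for 48 h continuous exposure. Cells were fixed with cold TCA (1 h, 4 °C) and stained with SRB (10 min). Tris-solubilized stain read at 490 nm. Triplicate wells, mean ± SD; GI₅₀ derived.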

LoVo [1] = experiment: Cytotoxicity against human doxorubicin resistant LoVo cells after 48 hrs by SRB assay; assay type: functional; details: for CC50: read-out: LC50 (the source's name); outline: as §1
SK-MEL-28 = experiment: Cytotoxicity against human SK-MEL-28 cells after 48 hrs by SRB assay; assay type: functional, cell-based; details: Homo sapiens, SK-MEL-28, 48 h; for CC50: read-out: LC50 (the source's name); outline: as §1
SK-BR-3 = experiment: Cytotoxicity against human SKBR3 cells after 48 hrs by SRB assay; assay type: functional; details: SK-BR-3, 48 h; for GI50: read-out: GI50; for CC50: read-out: LC50 (the source's name); outline: as §1
LNCaP = experiment: Cytotoxicity against human LNcaP cells after 48 hrs by SRB assay; assay type: functional; details: for CC50: read-out: LC50 (the source's name); outline: as §1
PANC-1 = experiment: Cytotoxicity against human PANC1 cells after 48 hrs by SRB assay; assay type: functional; details: PANC-1, 48 h; for CC50: read-out: LC50 (the source's name); outline: as §1
LoVo [2] = experiment: Cytotoxicity against human LoVo cells after 48 hrs by SRB assay; assay type: functional; details: for CC50: read-out: LC50 (the source's name)
[3] = Cytotoxicity against human IGROV cells after 48 hrs by SRB assay; assay type: functional; details: for CC50: read-out: LC50 (the source's name); outline: as §1
DU-145 = experiment: Cytotoxicity against human DU145 cells after 48 hrs by SRB assay; assay type: functional, cell-based; details: Homo sapiens, DU-145, 48 h; for CC50: read-out: LC50 (the source's name); outline: as §1
A549 = experiment: Cytotoxicity against human A549 cells after 48 hrs by SRB assay; assay type: functional, cell-based; details: Homo sapiens, A549, 48 h; outline: as §1
[4] = Cytotoxicity against human IGROV-ET cells after 48 hrs by SRB assay; assay type: functional; details: for CC50: read-out: LC50 (the source's name); outline: as §1
K562 = experiment: Cytotoxicity against human K562 cells after 48 hrs by SRB assay; assay type: functional; details: K562, 48 h; for CC50: read-out: LC50 (the source's name); outline: as §1
HT-29 = experiment: Cytotoxicity against human HT29 cells after 48 hrs by SRB assay; assay type: functional, cell-based; details: Homo sapiens, HT-29, 48 h; for CC50: read-out: LC50 (the source's name); outline: as §1
[5] = Cytotoxicity against human HeLa-APL cells after 48 hrs by SRB assay; assay type: functional; outline: as §1

SMILES: C/C=C1\NC(=O)[C@H](Cc2ccccc2)NC(=O)[C@@H](C(C)C)NC(=O)[C@@H]([C@H](C)CC)NC(=O)[C@H](NC(=O)[C@H](NC(=O)[C@H](CCCN)NC(=O)[C@H]2CCCN2C(=O)[C@H](NC(=O)[C@@H](NC(=O)[C@H](Cc2ccccc2)NC(=O)[C@H](NC(=O)CCCC(C)C)C(C)C)C(C)C)C(C)C)[C@H](C)CC)[C@H](C)OC(=O)[C@H](C(C)C)NC1=O
- GI50 (HeLa): 128 nM
- TGI (HeLa): 137 nM
- CC50 (HeLa): 352 nM
- GI50 (LoVo [1]): 380 nM
- TGI (LoVo [1]): 456 nM
- CC50 (LoVo [1]): 252 nM
- GI50 (SK-MEL-28): 146 nM
- GI50 (SK-MEL-28; read-out: GI50): 152 nM
- CC50 (SK-MEL-28): 158 nM
- TGI (SK-BR-3): 351 nM
- GI50 (SK-BR-3): 303 nM
- CC50 (SK-BR-3): 352 nM
- GI50 (LNCaP): 61.7 nM
- TGI (LNCaP): 132 nM
- CC50 (LNCaP): 777 nM
- GI50 (PANC-1): 142 nM
- TGI (PANC-1): 304 nM
- CC50 (PANC-1): 1720 nM
- GI50 (LoVo [2]): 332 nM
- TGI (LoVo [2]): 296 nM
- CC50 (LoVo [2]): 210 nM
- GI50 [3]: 103 nM
- GI50 ([3]; read-out: GI50): 175 nM
- CC50 [3]: 478 nM
- GI50 (DU-145): 166 nM
- GI50 (DU-145; read-out: GI50): 191 nM
- CC50 (DU-145): 321 nM
- LC50 (A549): 1330 nM
- TGI (A549): 71.4 nM
- GI50 (A549; read-out: GI50): 69.4 nM
- GI50 [4]: 197 nM
- GI50 ([4]; read-out: GI50): 245 nM
- CC50 [4]: 518 nM
- GI50 (K562): 23.2 nM
- TGI (K562): 106 nM
- CC50 (K562): 1150 nM
- CC50 (HT-29): 68.3 nM
- GI50 [5]: 145 nM
- LC50 (concentration giving 50% net cell kill) [5]: 282 nM
- TGI [5]: 142 nM

SMILES: C/C=C1\NC(=O)[C@H](Cc2ccccc2)NC(=O)[C@@H](C(C)C)NC(=O)[C@@H]([C@H](C)CC)NC(=O)[C@H](NC(=O)[C@H](NC(=O)[C@H](CCCN)NC(=O)[C@H]2CCCN2C(=O)[C@H](NC(=O)[C@@H](NC(=O)CNC(=O)[C@H](NC(=O)CCCC(C)C)C(C)C)C(C)C)C(C)C)[C@H](C)CC)[C@H](C)OC(=O)[C@H](C(C)C)NC1=O
- GI50 (HeLa): 250 nM
- TGI (HeLa): 471 nM
- CC50 (HeLa): 755 nM
- GI50 (LoVo [1]): 2390 nM
- TGI (LoVo [1]): 3040 nM
- CC50 (LoVo [1]): 3850 nM
- GI50 (SK-MEL-28): 283 nM
- GI50 (SK-MEL-28; read-out: GI50): 205 nM
- CC50 (SK-MEL-28): 717 nM
- TGI (SK-BR-3): 819 nM
- GI50 (SK-BR-3): 629 nM
- CC50 (SK-BR-3): 512 nM
- GI50 (LNCaP): 233 nM
- TGI (LNCaP): 988 nM
- CC50 (LNCaP): 988 nM
- GI50 (PANC-1): 515 nM
- TGI (PANC-1): 1070 nM
- CC50 (PANC-1): 1990 nM
- GI50 (LoVo [2]): 597 nM
- TGI (LoVo [2]): 1130 nM
- CC50 (LoVo [2]): 828 nM
- GI50 [3]: 83.7 nM
- GI50 ([3]; read-out: GI50): 80.7 nM
- CC50 [3]: 139 nM
- GI50 (DU-145): 994 nM
- GI50 (DU-145; read-out: GI50): 572 nM
- CC50 (DU-145): 1360 nM
- GI50 (A549): 622 nM
- GI50 (A549; read-out: GI50): 524 nM
- GI50 [4]: 232 nM
- GI50 ([4]; read-out: GI50): 197 nM
- CC50 [4]: 566 nM
- GI50 (K562): 129 nM
- TGI (K562): 208 nM
- CC50 (K562): 744 nM
- GI50 (HT-29): 893 nM
- TGI (HT-29): 1850 nM
- CC50 (HT-29): 796 nM
- GI50 [5]: 230 nM
- LC50 (concentration giving 50% net cell kill) [5]: 684 nM
- TGI [5]: 421 nM
